pIC50: −log10 of the molar value. In brackets after ≈: the same amount, converted by molar mass. Activity calls are given as the source filed them. No cut-off for these calls is given here.
Columns and labels:
[1] = Genotoxicity in Salmonella typhimurium TA98 at 30 uM in presence of rat liver S9 fraction by Ames test; format: toxicity, subcellular; conditions: salmonella enterica subsp. enterica serovar typhimurium, s9, 30 µM
Procedure, shortened: (§1)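 Microplate fluctuation Ames reverse-mutation test following kit instructions; TA98 detects frameshift and TA100 base-exchange mutations. Compound at 30 µM final with Aroclor-1254-induced rat liver S9 plus cofactors.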

[2] = Genotoxicity in Salmonella typhimurium TA100 at 30 uM in presence of rat liver S9 fraction by Ames test; format: toxicity, subcellular; conditions: salmonella enterica subsp. enterica serovar typhimurium, s9, 30 µM; procedure, shortened: as §1
[3] = tested on: Mycobacterium avium; assay: Antimycobacterial activity against Mycobacterium avium CNCTC My 330/88 after 14 days; format: functional; conditions: CNCTC My 330/88, 336 h
Procedure, shortened: (§2)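 M. avium was tested by microdilution in Šula's semisynthetic medium, with compounds dissolved in DMSO and serially diluted from 1000 down to 1. Inoculum was a 1.0 McFarland suspension diluted 10-5. Plates were incubated at 37 °C and read at 14 and 21 days. […] Isoniazid and rifampicin served as standards.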

[4] = tested on: Mycobacterium kansasii; assay: Antimycobacterial activity against Mycobacterium kansasii 6509/96 after 7 days; format: functional; conditions: 6509/96, 168 h
Procedure, shortened: (§3)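 Microdilution in Šula's semisynthetic medium; compounds in DMSO at 32–0.03 µM. Inoculum from 1.0 McFarland suspension diluted 10-4. […] Isoniazid and rifampicin as reference drugs.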

[5] = Cytotoxicity against human A431 cells assessed as cell viability at 30 uM after 48 hrs by CellTiter 96 aqueous one solution assay relative to control; format: cell-based, A-431; conditions: read-out: Activity
Procedure, shortened: (§4)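 HepG2 (DMEM, 10% FBS, 1 mM pyruvate) or A431 (DMEM, 10% FBS) seeded 10,000 cells/well, 24 h at 37 °C, 5% CO2, then 30 µM compound for 48 h. MTS reagent 60 min, absorbance 490 nm, background subtracted; 0.1% DMSO vehicle = 100%, 10% SDS = 0% viability.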

[6] = tested on: Candida parapsilosis; assay: Antifungal activity against Candida parapsilosis ATCC 22019 CCM 8260 at highest concentration measured after 24 to 48 hrs by alamar blue dye based broth microdilution assay; format: functional, organism-based
[7] = tested on: Mycobacterium kansasii; assay: Antimycobacterial activity against Mycobacterium kansasii CNCTC My 235/80 after 7 days; format: functional; conditions: CNCTC My 235/80, 168 h; procedure, shortened: as §3
[8] = tested on: A-431; assay: Cytotoxicity against human A431 cells assessed as reduction in cell viability after 48 hrs by CellTiter 96 aqueous one solution assay; format: cell-based; conditions: A-431, 48 h
[9] = tested on: Mycobacterium avium; assay: Antimycobacterial activity against Mycobacterium avium CNCTC My 330/88 after 21 days; format: functional; conditions: CNCTC My 330/88, 504 h; procedure, shortened: as §2
[10] = tested on: Mycobacterium tuberculosis; assay: Antimycobacterial activity against XDR Mycobacterium tuberculosis Praha 131 after 14 days; format: functional; conditions: Praha 131, 336 h
Procedure, shortened: (§5)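 M. tuberculosis strains (H37Rv and clinical MDR/XDR isolates) tested by microdilution in Šula's semisynthetic medium. Compounds were dissolved in DMSO and tested at 32 to 0.03 µM in twofold steps. Inoculum was a 1.0 McFarland suspension diluted 10-3. Plates were incubated at 37 °C and read at 14 and 21 days.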

[11] = tested on: Trichophyton interdigitale; assay: Antifungal activity against Trichophyton interdigitale ATCC 9533 CCM 8377 at highest concentration measured after 72 to 120 hrs by alamar blue dye based broth microdilution assay; format: functional
[12] = tested on: Aspergillus fumigatus; assay: Antifungal activity against Aspergillus fumigatus ATCC 204305 at highest concentration measured after 24 to 48 hrs by alamar blue dye based broth microdilution assay; format: functional, organism-based
[13] = tested on: Candida albicans; assay: Antifungal activity against Candida albicans ATCC 24433 CCM 8320 at highest concentration measured after 24 to 48 hrs by alamar blue dye based broth microdilution assay; format: functional, organism-based
[14] = tested on: Pseudomonas aeruginosa; assay: Antibacterial activity against Pseudomonas aeruginosa ATCC 27853 CCM 3955 at highest concentration measured after 24 to 48 hrs by alamar blue dye based broth microdilution assay; format: functional, organism-based
[15] = tested on: Mycobacterium kansasii; assay: Antimycobacterial activity against Mycobacterium kansasii 6509/96 after 21 days; format: functional; conditions: 6509/96, 504 h; procedure, shortened: as §3
[16] = tested on: Escherichia coli; assay: Antibacterial activity against Escherichia coli ATCC 25922 CCM 3954 at highest concentration measured after 24 to 48 hrs by alamar blue dye based broth microdilution assay; format: functional, organism-based
[17] = tested on: Serratia marcescens; assay: Antibacterial activity against Serratia marcescens at highest concentration measured after 24 to 48 hrs by alamar blue dye based broth microdilution assay; format: functional, organism-based
[18] = tested on: Aspergillus flavus; assay: Antifungal activity against Aspergillus flavus CCM 8363 at highest concentration measured after 24 to 48 hrs by alamar blue dye based broth microdilution assay; format: functional, organism-based
[19] = tested on: Lichtheimia corymbifera; assay: Antifungal activity against Lichtheimia corymbifera CCM 8077 at highest concentration measured after 24 to 48 hrs by alamar blue dye based broth microdilution assay; format: functional, organism-based
[20] = tested on: Pichia kudriavzevii; assay: Antifungal activity against Candida krusei ATCC 6258 CCM8271 at highest concentration measured after 24 to 48 hrs by alamar blue dye based broth microdilution assay; format: functional, organism-based
[21] = tested on: Mycobacterium kansasii; assay: Antimycobacterial activity against Mycobacterium kansasii 6509/96 after 14 days; format: functional; conditions: 6509/96, 336 h; procedure, shortened: as §3
[22] = tested on: Klebsiella pneumoniae; assay: Antibacterial activity against Klebsiella pneumoniae at highest concentration measured after 24 to 48 hrs by alamar blue dye based broth microdilution assay; format: functional, organism-based
[23] = tested on: Mycobacterium kansasii; assay: Antimycobacterial activity against Mycobacterium kansasii CNCTC My 235/80 after 21 days; format: functional; conditions: CNCTC My 235/80, 504 h; procedure, shortened: as §3
[24] = Cytotoxicity against human HepG2 cells assessed as cell viability at 30 uM after 48 hrs by CellTiter 96 aqueous one solution assay relative to control; format: cell-based; conditions: read-out: Activity; procedure, shortened: as §4
[25] = tested on: Mycobacterium tuberculosis; assay: Antimycobacterial activity against Mycobacterium tuberculosis H37Rv CNCTC My 331/88 after 21 days; format: functional; conditions: H37Rv CNCTC My 331/88, 504 h; procedure, shortened: as §5
[26] = tested on: Staphylococcus epidermidis; assay: Antibacterial activity against Staphylococcus epidermidis at highest concentration measured after 24 to 48 hrs by alamar blue dye based broth microdilution assay; format: functional, organism-based
[27] = tested on: Mycobacterium kansasii; assay: Antimycobacterial activity against Mycobacterium kansasii CNCTC My 235/80 after 14 days; format: functional; conditions: CNCTC My 235/80, 336 h; procedure, shortened: as §3
[28] = tested on: Candida tropicalis; assay: Antifungal activity against Candida tropicalis ATCC 750 CCM 8264 at highest concentration measured after 24 to 48 hrs by alamar blue dye based broth microdilution assay; format: functional, organism-based
[29] = tested on: Mycobacterium tuberculosis; assay: Antimycobacterial activity against XDR Mycobacterium tuberculosis Praha 131 after 21 days; format: functional; conditions: Praha 131, 504 h; procedure, shortened: as §5
[30] = tested on: Staphylococcus aureus; assay: Antibacterial activity against Staphylococcus aureus subsp. aureus ATCC 29213 CCM 4223 at highest concentration measured after 24 to 48 hrs by alamar blue dye based broth microdilution assay; format: functional, organism-based
[31] = tested on: Enterococcus faecalis; assay: Antibacterial activity against Enterococcus faecalis ATCC 29212 CCM 4224 at highest concentration measured after 24 to 48 hrs by alamar blue dye based broth microdilution assay; format: functional, organism-based
[32] = tested on: HepG2; assay: Cytotoxicity against human HepG2 cells assessed as reduction in cell viability after 48 hrs by CellTiter 96 aqueous one solution assay; format: cell-based; conditions: HepG2, 48 h
[33] = tested on: Staphylococcus aureus; assay: Antibacterial activity against methicillin-resistant Staphylococcus aureus subsp. aureus ATCC 43300 CCM 4750 at highest concentration measured after 24 to 48 hrs by alamar blue dye based broth microdilution assay; format: functional, organism-based
[34] = tested on: Mycobacterium tuberculosis; assay: Antimycobacterial activity against Mycobacterium tuberculosis H37Rv CNCTC My 331/88 after 14 days; format: functional; conditions: H37Rv CNCTC My 331/88, 336 h; procedure, shortened: as §5

Structure (SMILES)	Activity [1]	Activity [2]	MIC99 [3]	MIC99 [4]	viability at 48 h, 30 µM [5]	Activity [6]	MIC99 [7]	pIC50 [8]	MIC99 [9]	MIC99 [10]	Activity [11]	MIC99 [15]	MIC99 [21]	MIC99 [23]	viability at 48 h, 30 µM [24]	MIC99 [25]	MIC99 [27]	MIC99 [29]	pIC50 [32]	MIC99 [34]	also measured
Nc1ccc2cc3ccccc3cc2c1 [2-AMINOANTHRACENE]	Toxic	Toxic																			
O=[N+]([O-])c1cc(-c2nnc(SCc3ccc(Cl)cc3)n2Cc2ccccc2)cc([N+](=O)[O-])c1	Toxic	Non-Toxic	62 µM (≈ 29.9 µg/mL)	0.06 µM (≈ 0.0289 µg/mL)	95%	inactive	0.125 µM (≈ 0.0602 µg/mL)	< 4.52	62 µM (≈ 29.9 µg/mL)	0.125 µM (≈ 0.0602 µg/mL)	inactive	0.125 µM (≈ 0.0602 µg/mL)	0.125 µM (≈ 0.0602 µg/mL)	0.5 µM (≈ 0.241 µg/mL)	105%	0.25 µM (≈ 0.12 µg/mL)	0.25 µM (≈ 0.12 µg/mL)	0.25 µM (≈ 0.12 µg/mL)	< 4.52	0.125 µM (≈ 0.0602 µg/mL)	Activity [12]: inactive; Activity [13]: inactive; Activity [14]: inactive; Activity [16]: inactive; Activity [17]: inactive; Activity [18]: inactive; Activity [19]: inactive; Activity [20]: inactive; Activity [22]: inactive; Activity [26]: inactive; Activity [28]: inactive; Activity [30]: inactive; Activity [31]: inactive; Activity [33]: inactive
Cn1c(SCc2ccc(Cl)cc2)nnc1-c1cc([N+](=O)[O-])cc([N+](=O)[O-])c1	Non-Toxic	Non-Toxic	8 µM (≈ 3.25 µg/mL)	0.125 µM (≈ 0.0507 µg/mL)	85%	inactive	0.25 µM (≈ 0.101 µg/mL)	< 4.52	8 µM (≈ 3.25 µg/mL)	0.125 µM (≈ 0.0507 µg/mL)	inactive	0.5 µM (≈ 0.203 µg/mL)	0.25 µM (≈ 0.101 µg/mL)	0.5 µM (≈ 0.203 µg/mL)	104%	0.125 µM (≈ 0.0507 µg/mL)	0.5 µM (≈ 0.203 µg/mL)	0.125 µM (≈ 0.0507 µg/mL)	< 4.52	0.125 µM (≈ 0.0507 µg/mL)	Activity [12]: inactive; Activity [13]: inactive; Activity [14]: inactive; Activity [16]: inactive; Activity [17]: inactive; Activity [18]: inactive; Activity [19]: inactive; Activity [20]: inactive; Activity [22]: inactive; Activity [26]: inactive; Activity [28]: inactive; Activity [30]: inactive; Activity [31]: inactive; Activity [33]: inactive
O=[N+]([O-])c1cc(-c2nnc(SCc3ccc(Cl)c(Cl)c3)n2Cc2ccccc2)cc(C(F)(F)F)c1	Non-Toxic	Non-Toxic	250 µM (≈ 135 µg/mL)	4 µM (≈ 2.16 µg/mL)	80%		4 µM (≈ 2.16 µg/mL)	< 4.52	250 µM (≈ 135 µg/mL)	2 µM (≈ 1.08 µg/mL)		8 µM (≈ 4.31 µg/mL)	4 µM (≈ 2.16 µg/mL)	4 µM (≈ 2.16 µg/mL)	104%	2 µM (≈ 1.08 µg/mL)	4 µM (≈ 2.16 µg/mL)	2 µM (≈ 1.08 µg/mL)	< 4.52	2 µM (≈ 1.08 µg/mL)	
Cn1c(SCc2ccccc2)nnc1-c1cc([N+](=O)[O-])cc([N+](=O)[O-])c1			16 µM (≈ 5.94 µg/mL)	0.06 µM (≈ 0.0223 µg/mL)	108%	inactive	0.25 µM (≈ 0.0928 µg/mL)	< 4.52	16 µM (≈ 5.94 µg/mL)	0.03 µM (≈ 0.0111 µg/mL)	inactive	0.25 µM (≈ 0.0928 µg/mL)	0.125 µM (≈ 0.0464 µg/mL)	0.25 µM (≈ 0.0928 µg/mL)	161%	0.03 µM (≈ 0.0111 µg/mL)	0.25 µM (≈ 0.0928 µg/mL)	0.03 µM (≈ 0.0111 µg/mL)	< 4.52	0.03 µM (≈ 0.0111 µg/mL)	Activity [12]: inactive; Activity [13]: inactive; Activity [14]: inactive; Activity [16]: inactive; Activity [17]: inactive; Activity [18]: inactive; Activity [19]: inactive; Activity [20]: inactive; Activity [22]: inactive; Activity [26]: inactive; Activity [28]: inactive; Activity [30]: inactive; Activity [31]: inactive; Activity [33]: inactive

From ChEMBL document CHEMBL4373711, “Development of 3,5-Dinitrophenyl-Containing 1,2,4-Triazoles and Their Trifluoromethyl Analogues as Highly Efficient Antitubercular Agents Inhibiting Decaprenylphosphoryl-β-d-ribofuranose 2'-Oxidase” (J Med Chem, 2019)
